# Most compounds without a hit are left out; they make up all but 2.8% or so of the library.
# AI-2 QS modul – Vibrio harveyi AI-2 quorum sensing modulation. Vibrio harveyi JMH597 AI-2 luminescence/OD600 ratio, 9 h; stronger effect = lower value; strain lacks LuxN and CqsS sensors; 0 = neutral-control median. AID 2094. activity change, % at 7.5 µM. actives 0.4% (n = 300,000); in the data active means activity change below about -75%, passing the limit was not always enough;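 further: luminescence divided by OD600 gain over 9 h not by final OD600 alone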
# pCIP destab – p/CIP protein destabilization; F442A p/CIP-EGFP cells, EGFP fluorescence, 16 h; actives 0.01% (n = 290,000); Q05BA5; decrease of EGFP signal, % at 10 µM;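 active means EGFP signal decrease of at least 30% at 10 µM or well 3 SD below plate mean, unless failing retest; inactive means the rest, including hits failing retest or dose response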
# T cruzi inh – blocks replication of Trypanosoma cruzi | T. cruzi beta-gal in NIH3T3, luminescence, 90 h | inhibition, % (no concentration beside the values) | actives 1.4% (n = 300,000);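 active means mean inhibition across valid replicates above about 55%, limit read from the data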;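 further: signal also drops with host cell toxicity which is not excluded here; 0% = plate median of DMSO wells and 100% = zero luminescence signal; higher percent means less beta-gal luminescence so fewer parasites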
#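 Test system: β-gal T. cruzi (Tulahuen C4) inside NIH/3T3 cells / Quantity: 5,000 cells/well / Measured by: luminescence from GalScreen with 0.05% NP40, read after 60 min / Medium: DMEM plus 2% FBS / Measure: parasite load inhibition, % / Reagent: Tulahuen C4 trypomastigotes, 5000/well / Schedule: co-culture of at least 90 h after 3 h attachment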
# PP1 inh – PP1-alpha (human) inhibition in PP5 counter-screen. P62136. purified PP1alpha, OMFP fluorescence. inhibition, % at 6.7 µM. actives 0.9% (n = 320,000). AID 2235;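 active means inhibition above the mean inhibition of all tested compounds plus 3 SD, computed separately for each screening campaign, cut at about 15% in these data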
# Target sequence (P62136 whole entry, looked up): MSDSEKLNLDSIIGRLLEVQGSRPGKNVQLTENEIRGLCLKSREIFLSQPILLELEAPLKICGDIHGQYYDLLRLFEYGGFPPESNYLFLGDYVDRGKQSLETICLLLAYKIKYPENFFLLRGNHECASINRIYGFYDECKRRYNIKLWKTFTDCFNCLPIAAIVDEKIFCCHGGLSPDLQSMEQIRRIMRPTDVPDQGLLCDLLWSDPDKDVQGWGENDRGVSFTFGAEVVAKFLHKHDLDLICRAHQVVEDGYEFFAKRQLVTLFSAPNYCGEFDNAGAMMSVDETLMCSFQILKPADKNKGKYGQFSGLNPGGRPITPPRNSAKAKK
# UBC13 polyUb – blocks human UBC13 polyubiquitin chain formation. TR-FRET. inhibition, % at 20 µM. actives 0.47% (n = 330,000). AID 485273; in the data active means inhibition above about 45%, passing the limit was not always enough
# Target sequence (P61088 whole entry, looked up): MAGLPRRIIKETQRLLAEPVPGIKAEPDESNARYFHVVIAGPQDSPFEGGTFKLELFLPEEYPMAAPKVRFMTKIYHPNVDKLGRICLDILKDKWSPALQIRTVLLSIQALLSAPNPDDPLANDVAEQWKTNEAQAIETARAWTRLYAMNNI
# Casp3 counter – counter-screen for UBC13 inhibitors: human caspase-3 inhibition; actives 4% (n = 1,400); Recombinant caspase-3, Caspase-Glo 3/7 luminescence, 60 min; AID 488856; inhibition, % at 20 µM; shares compounds with UBC13 polyUb;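 active means mean inhibition across replicates above about 26%, limit read from the data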;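 further: plate controls were DMSO with caspase-3 for no effect and DMSO wells lacking enzyme for full effect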
# UBC13 conf – human UBC13 polyubiquitin inhibition, confirmed. shares compounds with UBC13 polyUb. UBC13 polyubiquitination, TR-FRET, biochemical. inhibition, % at 10 µM. actives 68% (n = 1,400). AID 488859; in the data active means inhibition above about 45%
# Active calls of the source: *; x = no result given.
SMILES,AI-2 QS modul,pCIP destab,T cruzi inh,PP1 inh,UBC13 polyUb,Casp3 counter,UBC13 conf
COc1cc2nc(N(CCCN(C)C)C(=O)c3ccc(S(=O)(=O)N4CCc5ccccc5C4)cc3)sc2cc1OC,22.7,x,56.7*,-3.8,71.0*,-1.3,104.8*
COc1ccc(/C=N/NC(=O)CSCc2ccc([N+](=O)[O-])cc2)cc1OC,13.6,4.8,-3.0,-5.3,79.0*,1.3,71.1*
O=C(NCCCn1ccnc1)c1cc(Cl)cc(Cl)c1,3.5,-14.7,12.8,-1.1,8.2,x,x
Cc1nc(N)sc1C(=O)NN,13.7,-0.3,-13.9,-2.8,49.4*,7.9,34.8
O=C(N/N=C/c1ccc2c(c1)OCO2)C1CC1,33.2,5.0,-3.2,-16.0,-6.9,x,x
Cn1c(SCC(=O)NCc2ccc(F)cc2)ncc(C(=O)Nc2ccccc2)c1=O,-11.8,x,22.3,-3.6,59.7*,87.2*,53.4*
Nc1ccc(S(=O)(=O)Nc2ccc(C(=O)c3ccccc3)cc2)cc1,38.5,-8.7,-11.6,-2.2,-4.2,x,x
Cc1ccc(C)c(NC(=S)N2CCC(NC(=O)c3cccc(F)c3)CC2)c1,31.1,-1.3,-5.1,5.0,9.9,x,x
C/C(=N\NC(=O)Cc1c(F)cccc1Cl)c1cccnc1,6.2,-8.8,-13.9,x,-2.9,x,x
c1ccc(C2(CN3CCNC[C@H]3Cc3cccc4ccccc34)CC2)cc1,25.9,x,14.7,5.8,59.2*,2.4,48.0*
O=C(NC1CCCC1)C(c1ccccn1)N(Cc1ccccc1F)C(=O)c1csnn1 (stereo unspecified),13.8,-4.7,7.2,1.9,4.0,x,x
Cc1cc(OCC(=O)N(Cc2ccco2)c2c(N)n(Cc3ccccc3)c(=O)[nH]c2=O)ccc1Cl,x,x,x,0.7,-23.9,x,x
CS(=O)(=O)N(CC(=O)NC1CCCCC1)Cc1ccc(F)cc1,10.0,-6.2,-27.7,0.9,2.1,x,x
Cc1cccc(C(=O)Oc2ccc(/C=N/NC(=O)Cc3ccc([N+](=O)[O-])cc3)cc2)c1,-0.9,-1.6,-19.6,1.4,85.5*,-0.2,61.4*
Cn1c(SCC(=O)NCc2ccc3c(c2)OCO3)ncc(C(=O)Nc2ccc(F)cc2)c1=O,1.9,x,-16.2,-1.2,50.5*,85.6*,44.7
COc1ccc(CNC(=O)C2(CC3CC(c4ccccc4)=NO3)CCN(C(=O)OC(C)(C)C)CC2)cc1 (stereo unspecified),19.8,x,18.2,-1.6,77.0*,-3.7,-7.0
CCCN1C(=O)/C(=N\OCC(=O)NC23CC4CC(CC(C4)C2)C3)c2ccccc21,35.3,3.9,17.9,2.5,-19.2,x,x
CCOc1ccc(C(=O)CC(Sc2ccc(C)cc2)C(=O)O)cc1 (stereo unspecified),40.6,-8.0,-17.0,-1.1,-6.8,x,x
c1ccc2c(C[C@@H]3CNCCN3CCCCC3CCCCC3)cccc2c1,x,x,x,x,73.9*,-0.6,60.6*
O=C(O)[C@H]1CCCC[C@H]1C(=O)NCCc1ccccc1,20.8,1.5,6.0,-2.2,67.1*,-0.3,8.6
c1ccc(C[C@H]2CNCCN2CCCCC2CCCCC2)cc1,-19.7,x,0.8,10.2,60.9*,3.2,67.5*
Nc1ncnc2sc3c(c12)CCNC3,0.1,7.4,-15.3,-1.1,-7.7,x,x
CCOC(=O)c1sc(NC(=O)CSC(=S)N2CCN(C)CC2)nc1C,13.2,1.2,2.3,1.6,0.2,x,x
O=C(N/N=C/c1cccs1)c1cc(-c2cccc3ccccc23)n[nH]1,34.8,-21.6,1.6,2.3,2.9,x,x
COc1cccc2sc(N(CCCN(C)C)C(=O)c3ccc(S(=O)(=O)N4CCc5ccccc5C4)cc3)nc12,14.0,-0.3,46.7,5.0,63.9*,-3.5,99.3*
SMILES,AI-2 QS modul,pCIP destab,T cruzi inh,PP1 inh,UBC13 polyUb,Casp3 counter,UBC13 conf
CCOC(=O)C1CCCN(CC(=O)Nc2nc(-c3ccccc3)cs2)C1 (stereo unspecified),33.0,-6.4,-7.3,-2.3,-0.1,x,x
COc1cnc(N(C)C)nc1Sc1ccc(Cl)cc1,8.3,-1.3,-4.7,0.8,21.7,x,x
Cc1ccc(S(=O)(=O)N2CCCCC2)cc1NC(=O)CNCc1ccco1,44.9,8.0,-5.9,-6.3,6.1,x,x
Cc1ccc(-c2noc(CCC(=O)NCC3CCN(Cc4cccc(C)c4)CC3)n2)cc1,15.1,1.0,44.2,-2.1,55.6*,-3.5,70.1*
Cc1nc(N)c2c(Cc3cccc4ccccc34)nn(C(C)(C)C)c2n1,2.3,x,36.3,12.2,74.1*,-4.1,42.8
CC(C)(C)CN1CCNC[C@H]1Cc1cccc2ccccc12,25.7,x,7.3,9.1,46.8*,-4.4,30.8
CSCCC(NC(=O)COc1ccccc1)C(=O)OCCOc1ccc(C)cc1 (stereo unspecified),x,x,x,1.0,-5.2,x,x
CCOc1ccc2nc(N(CCCN(C)C)C(=O)c3ccc(S(=O)(=O)N4CCc5ccccc5C4)cc3)sc2c1,19.1,9.9,48.0,8.0,84.4*,3.8,115.1*
Cc1ccccc1-c1oc(C)c(C)[n+]1[O-],17.3,-3.1,-8.9,1.9,-12.4,x,x
COc1ccc(NC(=O)COC(=O)C2CC(=O)N(c3ccc(C)cc3)C2)cc1 (stereo unspecified),x,-7.0,-13.4,-4.3,0.0,x,x
c1ccc2c(C[C@@H]3CNCCN3CCC34CC5CC(CC(C5)C3)C4)cccc2c1,x,x,x,x,49.8*,-2.9,53.3*
COc1ccc(-c2noc(CCC(=O)NCCCN3CCC(Cc4ccccc4)CC3)n2)cc1,-11.4,2.9,10.8,-0.7,89.6*,-1.3,106.3*
Cn1c(SCC(=O)NCCc2ccccc2)ncc(C(=O)Nc2ccccc2)c1=O,13.1,x,-1.8,-3.0,46.5*,94.1*,39.8
Cc1ccc(NC(=S)Nc2ccc(F)cc2)c(C)c1,-3.5,23.2,-17.8,-3.9,-2.5,x,x
COc1cc(/C=N/NC(=O)CSCc2ccc([N+](=O)[O-])cc2)cc(OC)c1OC,13.7,-29.4,-4.0,-1.2,86.4*,-0.3,103.0*
CCN(CC)CCN(C(=O)c1ccc2c(c1)OCCO2)c1nc2cc3c(cc2s1)OCO3,-2.1,-24.0,35.4,0.8,6.0,x,x
CCOc1ccc(C2C(C(=O)OC)=CN(C(C)c3ccccc3)C=C2C(=O)OC)cc1 (stereo unspecified),17.2,-12.5,15.4,-0.1,16.9,x,x
COc1ccc(-c2cc3c(=O)n(CC(=O)NCCCN4CCC(Cc5ccccc5)CC4)ncn3n2)cc1,-0.5,-14.5,24.5,-0.3,52.1*,1.5,75.8*
O=C(CSCc1ccc([N+](=O)[O-])cc1)NN=C1CCCCCC1,-0.5,-1.5,-7.4,-1.9,90.9*,-2.1,104.8*

# High-throughput results from PubChem BioAssay.
